# Measurements published in ChEMBL document CHEMBL1157394, “Absolute configuration and antimicrobial activity of acylhomoserine lactones” (2008).
# Active and inactive are the calls of the source. No cut-off for these calls is given here.
# Key:
# Assay type in all cases: functional
# Bacillus cereus = assay: Antimicrobial activity against Bacillus cereus CCT 4060 after 24 hrs by MTT method
# In short: (§1)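 Strain grown on solid nutrient broth slants at 30 °C for 24 h, then suspended in sterile water to 3 × 10⁸ cells/mL (McFarland). Suspension diluted into Mueller-Hinton medium in 96-well plates. Samples started from 1000 µg/mL stock in 20% aqueous DMSO and serially diluted twofold. Incubated 30 °C, 24 h; 0.025% MTT added. Purple wells scored as growth, yellow as inhibition. Run in duplicate; concentration range for growth inhibition reported.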
# Bacillus subtilis = assay: Antimicrobial activity against Bacillus subtilis CCT 0089 after 24 hrs by MTT method; in short: as §1
# Staphylococcus aureus = assay: Antimicrobial activity against Staphylococcus aureus CCT 1295 24 hrs by MTT method; in short: as §1
smiles,measurement,setting,value
CCCCCC(=O)CC(=O)NC1CCOC1=O (racemic),Activity,Bacillus cereus,62.5 µg/mL
same,Activity,Bacillus subtilis,62.5 µg/mL
same,Activity,Staphylococcus aureus,500 µg/mL
CCCCCCCCCC(=O)CC(=O)NC1CCOC1=O (racemic),Activity,Bacillus cereus,125 µg/mL
same,Activity,Bacillus subtilis,125 µg/mL
same,Activity,Staphylococcus aureus,500 µg/mL
CCCCCCC(=O)NC1CCOC1=O (racemic),Activity,Bacillus cereus,inactive
same,Activity,Bacillus subtilis,500 µg/mL
same,Activity,Staphylococcus aureus,inactive
CCCCCCCCCCCC(=O)CC(=O)NC1CCOC1=O (racemic),Activity,Bacillus cereus,500 µg/mL
same,Activity,Bacillus subtilis,250 µg/mL
same,Activity,Staphylococcus aureus,500 µg/mL
O=C(N[C@H](CO)[C@H](O)c1ccc([N+](=O)[O-])cc1)C(Cl)Cl [CHLORAMPHENICOL],Activity,Bacillus cereus,3.91 µg/mL
same,Activity,Bacillus subtilis,3.91 µg/mL
same,Activity,Staphylococcus aureus,7.81 µg/mL
